Test results published in PMC5634022 (Journal of Insect Science, 2014).

System: CarE (carboxylesterase, EC3.1.1.1), final purified
Assay: esterase activity, Fast Blue B, Lineweaver-Burk
Type: biochemical, Dendrolimus superans
Conditions: read-out: K m (mol/liter); 35°C; kcat unit printed as s
Summary of the method: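 Carboxylesterase from sixth-instar larval tissue homogenate, purified at 4°C by ammonium sulfate precipitation, Sephadex G-25, DEAE-52 and hydroxyapatite chromatography. Enzyme incubated 10 min at 35°C with α- or β-naphthyl acetate at five concentrations (0.1875–3.0 × 10^-4 mol/liter). Stopped with SDS/Fast Blue B; read at 600 nm. Km and Vmax from Lineweaver–Burk plots. Kcat from SDS-PAGE molecular weight and Vmax.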

Km: 0.000162 mol/L
SMILES: CC(=O)Oc1ccc2ccccc2c1 [β-NA]
